Published values of several laboratories.
Each line is one published result; the experiments were not run side by side.
RPS6KA3 C-terminal kinase domain: Ribosomal protein S6 kinase alpha-3, C-terminal kinase domain (RPS6KA3, Homo sapiens, UniProt P51812)
RPS6KA3: Ribosomal protein S6 kinase alpha-3 (RPS6KA3, Homo sapiens, UniProt P51812)
RPS6KA3 N-terminal kinase domain: Ribosomal protein S6 kinase alpha-3, N-terminal kinase domain (RPS6KA3, Homo sapiens, UniProt P51812)

Compound | target | assay | conditions | quantity | result
CC1=C(C#N)[C@@H](c2ccc3[nH]nc(C)c3c2)C(C#N)=C(c2ccc(Cl)cc2)N1 | RPS6KA3 C-terminal kinase domain | cell-free assay, competition with immobilised ligand | 1 µM | remaining binding | 86.2%
Cc1cnc(NC2CCOCC2)nc1-n1cnc(C(=O)NC(CN)c2cc(F)cc(Cl)c2)c1 (centres unmarked) | RPS6KA3 | enzyme activity, inhibitor, radiometric | 1 µM | remaining activity | 21%
Cc1ccc(C(=O)Nc2ccc(CN3CCN(C)CC3)c(C(F)(F)F)c2)cc1C#Cc1cnc2cccnn12 | RPS6KA3 | enzyme activity, inhibitor | 23.5 nM | remaining activity | 93%
CC/C(=N\NC(=O)NCc1cccc(O)c1)c1ccc(O)c(C)c1O | RPS6KA3 | enzyme activity, inhibitor | 0.1 µM | inhibition | 79.5%
C[C@@H]1CCN(c2nccc(-c3cnn4ncccc34)n2)C1 | RPS6KA3 C-terminal kinase domain | binding, competition with immobilised ligand | 1 µM | remaining binding | 98%
CCCOc1ccc(OC)c(F)c1C(=O)c1ccc(C(=O)N[C@@H]2CNC[C@H]2NC(=O)c2ccc3[nH]ncc3c2)cc1 | RPS6KA3 | enzyme activity, inhibitor | 10 µM | remaining activity | 12%
CCN(CC)CCNC(=O)c1c(C)[nH]c(/C=C2\C(=O)Nc3ccc(F)cc32)c1C | RPS6KA3 | cell-free assay | 0.5 µM | remaining signal | 35.5%
FC(F)c1nc2ccccc2n1-c1nc(N2CCOCC2)nc(N2CCOCC2)n1 | RPS6KA3 | enzyme activity, inhibitor | 10 µM | remaining activity | 83%
CNC(=O)c1cc(Oc2ccc(NC(=O)Nc3ccc(Cl)c(C(F)(F)F)c3)cc2)ccn1 | RPS6KA3 | enzyme activity, inhibitor | 10 µM | inhibition | 46%
C[C@@H]1CCN(C(=O)CC#N)C[C@@H]1N(C)c1ncnc2[nH]ccc12 | RPS6KA3 | cell-free assay, inhibitor | 0.5 µM | remaining signal | 97%
CC(C)(C)c1nc(-c2cccc(NS(=O)(=O)c3c(F)cccc3F)c2F)c(-c2ccnc(N)n2)s1 | RPS6KA3 | enzyme activity, inhibitor, radiometric | 1 µM | remaining activity | 77%
COc1cc2ncnc(Nc3ccc(Oc4ccccc4)cc3C)c2cc1OC | RPS6KA3 | enzyme activity, inhibitor | 1 µM | inhibition | -8%
Cc1nc(N2CC[C@@H](O)C2)ncc1-c1cc(C(F)(F)F)cc2[nH]ncc12 | RPS6KA3 C-terminal kinase domain | binding, competition with immobilised ligand | 1 µM | remaining binding | 58%
CN(c1nccc(-c2cnn3ncccc23)n1)C1CC1 | RPS6KA3 N-terminal kinase domain | binding, competition with immobilised ligand | 1 µM | remaining binding | 100%
COc1cc(Nc2cnc(C#N)c(O[C@H](C)CN(C)C)n2)ncc1-c1cnn(C)c1 | RPS6KA3 | enzyme activity, inhibitor, radiometric | 1 µM | remaining activity | 9%
c1ccc(CNc2nc(N3CCOc4ccccc43)nc3c2CCCC3)cc1 | RPS6KA3 N-terminal kinase domain | target engagement in cells, inhibitor, chemoproteomics | 20 mM | inhibition | 3.3%
COc1cc(Nc2c(C#N)cnc3cc(OCCCN4CCN(C)CC4)c(OC)cc23)c(Cl)cc1Cl | RPS6KA3 | cell-free assay | 0.5 µM | remaining signal | 80.1%
FC(F)(F)Oc1cccc(-c2cnc3ccc(-c4ccncc4)nn23)c1 | RPS6KA3 | enzyme activity, inhibitor, radiometric | 5 µM | activity vs control | 98%
F[C@@H]1CCN(c2nccc(-c3cnn4ncccc34)n2)C1 | RPS6KA3 C-terminal kinase domain | binding, competition with immobilised ligand | 1 µM | remaining binding | 100%
CC(C)(O)[C@H]1CC[C@H](Nc2ccc3ncc(-c4cccc(C(F)(F)F)c4)n3n2)CC1 | RPS6KA3 | enzyme activity, inhibitor | 1 µM | remaining activity | 90.6%
O=C(NCc1ncc(C(F)(F)F)cc1Cl)c1ccc2c(c1)C1(CCS(=O)(=O)CC1)[C@@H](C1CC1)N2S(=O)(=O)c1ccc(F)cc1 | RPS6KA3 C-terminal kinase domain | cell-free assay, competition with immobilised ligand | 1 µM | remaining binding | 82%

Compound | target | assay | conditions | quantity | result
CCCS(=O)(=O)Nc1ccc(F)c(C(=O)c2c[nH]c3ncc(-c4ccc(Cl)cc4)cc23)c1F | RPS6KA3 | enzyme activity, inhibitor | 1 µM | inhibition | < 10%
O=C(Nc1cnn(-c2csc(C(=O)NC3COC3)c2)c1)Nc1ccccc1Cl | RPS6KA3 | enzyme activity, inhibitor | 5 µM | remaining activity | 101%
Cn1cncc1C1=CN(c2ncnc3[nH]cnc23)CCS1 | RPS6KA3 | enzyme activity, inhibitor, radiometric | 50 nM | inhibition | 12.3%
Cc1sc(C(=O)NC2COC2)cc1-n1cc(NC(=O)Nc2c(F)cccc2Cl)cn1 | RPS6KA3 | enzyme activity, inhibitor | 10 µM | remaining activity | 73%
CC1CCCN1c1nccc(-c2cnn3ncccc23)n1 (centres unmarked) | RPS6KA3 N-terminal kinase domain | binding, competition with immobilised ligand | 1 µM | remaining binding | 100%
CCCOc1ccc([C@H]2[C@H](C(=O)O)[C@@H](c3ccc4c(c3)OCO4)CN2CC(=O)Nc2c(CC)cccc2CC)cc1 | RPS6KA3 C-terminal kinase domain | cell-free assay, competition with immobilised ligand | 1 µM | remaining binding | 73%
O=C1Nc2ccc(Cl)cc2C1=Cc1cc(Cl)c(O)c(Cl)c1 | RPS6KA3 | cell-free assay | 0.5 µM | remaining signal | 96%
COc1ccc2c(c1)O[C@@H](c1ccc(OC)c(OC)c1)C[C@H]2NC(=O)C1(c2ccc3c(c2)OC(F)(F)O3)CC1 | RPS6KA3 C-terminal kinase domain | cell-free assay, competition with immobilised ligand | 1 µM | remaining binding | 100%
Nc1ncnc2occ(-c3ccc(NC(=O)Nc4cc(C(F)(F)F)ccc4F)cc3)c12 | RPS6KA3 N-terminal kinase domain | cell-free assay, inhibitor | 20 µM | remaining signal | 0.4%
O=C(O)c1cc(-c2ccc(C3CCNCC3)cc2)c2ccc(-c3ccc(C(F)(F)F)cc3)cc2c1 | RPS6KA3 C-terminal kinase domain | cell-free assay, competition with immobilised ligand | 1 µM | remaining binding | 80%
Nc1nc(NC2CCCCC2)sc1C(=O)c1ccccc1 | RPS6KA3 | enzyme activity, inhibitor | 10 µM | remaining activity | 85%
CN(C)C1CCN(CC#Cc2nn(C3CCCC3)c3nc(NCc4ccccc4)ncc23)C1 (centres unmarked) | RPS6KA3 | enzyme activity, inhibitor, FRET | 10 µM | inhibition | 15%
O=C(NC[C@@H]1[C@H]2CN(C(=O)OCc3cc(C(F)(F)F)cc(C(F)(F)F)c3)C[C@@H]12)c1ccc2[nH]nnc2c1 | RPS6KA3 N-terminal kinase domain | cell-free assay, competition with immobilised ligand | 1 µM | remaining binding | 94%
N[C@@H]1CCN(c2nccc(-c3cnn4ncccc34)n2)C1 | RPS6KA3 N-terminal kinase domain | binding, competition with immobilised ligand | 1 µM | remaining binding | 100%
COCCOc1nc(-c2ccc(Cl)nc2)nc2c1CN(C(=O)c1ncn3ccccc13)CC2 | RPS6KA3 N-terminal kinase domain | cell-free assay, competition with immobilised ligand | 0.1 µM | remaining binding | 100%
Cc1ccc(Nc2nccc(N(C)c3ccc4c(C)n(C)nc4c3)n2)cc1S(N)(=O)=O | RPS6KA3 | enzyme activity, inhibitor | 10 µM | inhibition | 56%
COc1ccnn2ncc(-c3ccnc(N(C)C)n3)c12 | RPS6KA3 C-terminal kinase domain | binding, competition with immobilised ligand | 1 µM | remaining binding | 100%
Cc1cc(NC(=O)c2cccc3cc(-c4cccc5[nH]nc(N)c45)ccc23)ccc1F | RPS6KA3 | enzyme activity, inhibitor | 0.1 µM | activity vs control | 131%
CN(C)c1nccc(-c2cnc3ncccn23)n1 | RPS6KA3 N-terminal kinase domain | binding, competition with immobilised ligand | 1 µM | remaining binding | 70%
COc1cc(Cl)c(C(=O)N[C@@H](CN[C@H]2CC[C@@H](N)CC2)Cc2ccc(C#N)cc2)cc1-c1ccc(CN[C@H](C)c2ccc(C)cc2)o1 | RPS6KA3 | enzyme activity, inhibitor | 1 µM | remaining activity | 72%
